Experimental data reported in ChEMBL document CHEMBL1151762, “5-(1-Acetoxyvinyl)-cycloSaligenyl-2',3'-dideoxy-2',3'- didehydrothymidine monophosphates, a second type of new, enzymatically activated cycloSaligenyl pronucleotides” (J Med Chem, 2008).

How the values were obtained:
[1] = system: Human immunodeficiency virus 2; assay: Antiviral activity against HIV2 replication in human thymidine kinase deficient CEM cells assessed as virus-induced cytopathic effect; assay type: functional, organism-based; conditions: Human immunodeficiency virus 2, CCRF-CEM
Outline: (§1)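 CEM T-lymphocyte cultures (wild-type CEM/0 or thymidine kinase-deficient CEM/TK-) infected with HIV-1 or HIV-2; read-out is virus-induced cytopathic effect (giant cell formation). EC50 = 50% effective concentration, given as the mean of two to three independent experiments.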

[2] = Cytotoxicity against human wild type CEM/0 cells; assay type: cell-based; conditions: CCRF-CEM
Outline: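 Wild-type CEM cells; cytostatic activity reported as the 50% cytostatic concentration.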

[3] = Chemical stability assessed as half life of hydrolysis in 25 mM phosphate buffer at pH 7.3; assay type: physicochemical
Outline: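 Triesters incubated at pH 7.3 in aqueous 25 mM phosphate buffer and followed by HPLC. Half-life is taken from disappearance of the triester.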

[4] = Chemical stability assessed as half life of hydrolysis in RPMI-1640 culture medium at pH 7.6 in presence 10% heat-inactivated fetal calf serum; assay type: physicochemical
Outline: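 RPMI-1640 with 10% heat-inactivated fetal calf serum, pH 7.6 (the antiviral test medium), used in place of cell extract and run by the same HPLC procedure. Half-life is taken from disappearance of the triester.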

[5] = system: Human immunodeficiency virus 1; assay: Antiviral activity against HIV1 replication in human wild type CEM/0 cells assessed as virus-induced cytopathic effect; assay type: functional, organism-based; conditions: Human immunodeficiency virus 1, CCRF-CEM; outline: as §1
[6] = system: Human immunodeficiency virus 2; assay: Antiviral activity against HIV2 replication in human wild type CEM/0 cells assessed as virus-induced cytopathic effect; assay type: functional, organism-based; conditions: Human immunodeficiency virus 2, CCRF-CEM; outline: as §1
[7] = Chemical stability assessed as half life of hydrolysis in CEM cell extracts at pH 6.9; assay type: physicochemical, CCRF-CEM; conditions: human
Outline: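 T-lymphocyte CEM cell extracts at pH 6.9, analysed by HPLC. Half-life is taken from disappearance of the triester.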

Cc1cn([C@H]2C=C[C@@H](COP3(=O)OCc4cc(C=O)cc(C(C)(C)C)c4O3)O2)c(=O)[nH]c1=O (some centres not stated)
EC50 [1]: 15000 nM | CC50 [2]: 33 µM

CC(=O)OC(OC(C)=O)c1cc2c(c(C(C)(C)C)c1)OP(=O)(OC[C@@H]1C=C[C@H](n3cc(C)c(=O)[nH]c3=O)O1)OC2 (some centres not stated)
EC50 [1]: 780 nM | CC50 [2]: 19 µM

CC(=O)c1ccc2c(c1)COP(=O)(OC[C@@H]1C=C[C@H](n3cc(C)c(=O)[nH]c3=O)O1)O2 (some centres not stated)
half-life [3]: 18 min | EC50 [1]: > 50000 nM | half-life [4]: 36 min | CC50 [2]: 148 µM | EC50 [5]: 1300 nM | EC50 [6]: 3000 nM

CC(=O)c1cc(C)c2c(c1)COP(=O)(OC[C@@H]1C=C[C@H](n3cc(C)c(=O)[nH]c3=O)O1)O2 (some centres not stated)
half-life [3]: 45 min | EC50 [1]: 36000 nM | half-life [4]: 60 min | CC50 [2]: 96 µM | EC50 [5]: 540 nM | EC50 [6]: 2200 nM

Cc1cn([C@H]2C=C[C@@H](CO[P@@]3(=O)OCc4cc(C(OC(=O)C(C)C)OC(=O)C(C)C)cc(C(C)(C)C)c4O3)O2)c(=O)[nH]c1=O
EC50 [1]: 3600 nM | CC50 [2]: 40 µM

CC(=O)OC(OC(C)=O)c1cc2c(c(C(C)(C)C)c1)O[P@](=O)(OC[C@@H]1C=C[C@H](n3cc(C)c(=O)[nH]c3=O)O1)OC2
EC50 [1]: 290 nM | CC50 [2]: 17 µM

CC(=O)OC(OC(C)=O)c1cc2c(c(C(C)(C)C)c1)O[P@@](=O)(OC[C@@H]1C=C[C@H](n3cc(C)c(=O)[nH]c3=O)O1)OC2
EC50 [1]: 3900 nM | CC50 [2]: 51 µM

C=C(OC(C)=O)c1cc2c(c(C(C)(C)C)c1)O[P@](=O)(OC[C@@H]1C=C[C@H](n3cc(C)c(=O)[nH]c3=O)O1)OC2
half-life [3]: 810 min | EC50 [1]: 270 nM | half-life [7]: 2.4 min | half-life [4]: 456 min | CC50 [2]: 20 µM | EC50 [5]: 210 nM | EC50 [6]: 800 nM

C=C(OC(C)=O)c1cc2c(c(C(C)(C)C)c1)O[P@@](=O)(OC[C@@H]1C=C[C@H](n3cc(C)c(=O)[nH]c3=O)O1)OC2
half-life [3]: 678 min | EC50 [1]: 1700 nM | half-life [7]: 2.4 min | half-life [4]: 222 min | CC50 [2]: 67 µM | EC50 [5]: 470 nM | EC50 [6]: 1100 nM

Cc1cn([C@H]2C=C[C@@H](CO[P@@]3(=O)OCc4cc(C=O)cc(C(C)(C)C)c4O3)O2)c(=O)[nH]c1=O
EC50 [1]: 10000 nM | CC50 [2]: 41 µM

CC(=O)c1cc2c(c(C(C)(C)C)c1)O[P@@](=O)(OC[C@@H]1C=C[C@H](n3cc(C)c(=O)[nH]c3=O)O1)OC2
half-life [3]: 138 min | EC50 [1]: 2800 nM | half-life [4]: 120 min | CC50 [2]: 64 µM | EC50 [5]: 750 nM | EC50 [6]: 1200 nM

C=C(OC(C)=O)c1ccc2c(c1)COP(=O)(OC[C@@H]1C=C[C@H](n3cc(C)c(=O)[nH]c3=O)O1)O2 (some centres not stated)
half-life [3]: 84 min | EC50 [1]: > 50000 nM | half-life [7]: 7.8 min | half-life [4]: 60 min | CC50 [2]: 111 µM | EC50 [5]: 650 nM | EC50 [6]: 800 nM

Cc1cn([C@H]2C=C[C@@H](CO[P@]3(=O)OCc4cc(C=O)cc(C(C)(C)C)c4O3)O2)c(=O)[nH]c1=O
EC50 [1]: 2600 nM | CC50 [2]: 27 µM

Cc1cn([C@H]2C=C[C@@H](CO[P@]3(=O)OCc4cc(C(OC(=O)C(C)C)OC(=O)C(C)C)cc(C(C)(C)C)c4O3)O2)c(=O)[nH]c1=O
EC50 [1]: 1400 nM | CC50 [2]: 14 µM

Cc1cn([C@H]2C=C[C@@H](COP3(=O)OCc4cc(C(OC(=O)C(C)C)OC(=O)C(C)C)cc(C(C)(C)C)c4O3)O2)c(=O)[nH]c1=O (some centres not stated)
EC50 [1]: 2400 nM | CC50 [2]: 20 µM

CC(=O)c1cc2c(c(C(C)(C)C)c1)OP(=O)(OC[C@@H]1C=C[C@H](n3cc(C)c(=O)[nH]c3=O)O1)OC2 (some centres not stated)
half-life [3]: 138 min | EC50 [1]: 1700 nM | half-life [4]: 150 min | CC50 [2]: 49 µM | EC50 [5]: 450 nM | EC50 [6]: 870 nM

C=C(OC(C)=O)c1cc2c(c(C(C)(C)C)c1)OP(=O)(OC[C@@H]1C=C[C@H](n3cc(C)c(=O)[nH]c3=O)O1)OC2 (some centres not stated)
half-life [3]: 738 min | EC50 [1]: 1700 nM | half-life [7]: 2.4 min | half-life [4]: 312 min | CC50 [2]: 49 µM | EC50 [5]: 470 nM | EC50 [6]: 880 nM

CC(=O)c1cc2c(c(C(C)(C)C)c1)O[P@](=O)(OC[C@@H]1C=C[C@H](n3cc(C)c(=O)[nH]c3=O)O1)OC2
half-life [3]: 138 min | EC50 [1]: 550 nM | half-life [4]: 192 min | CC50 [2]: 56 µM | EC50 [5]: 180 nM | EC50 [6]: 510 nM

C=C(OC(C)=O)c1cc(C)c2c(c1)COP(=O)(OC[C@@H]1C=C[C@H](n3cc(C)c(=O)[nH]c3=O)O1)O2 (some centres not stated)
half-life [3]: 366 min | EC50 [1]: 730 nM | half-life [7]: 4.2 min | half-life [4]: 108 min | CC50 [2]: 18 µM | EC50 [5]: 180 nM | EC50 [6]: 400 nM

Cc1cn([C@H]2C=C[C@@H](CO)O2)c(=O)[nH]c1=O [STAVUDINE]
EC50 [1]: 69000 nM | CC50 [2]: 220 µM | EC50 [5]: 850 nM | EC50 [6]: 1100 nM
